Test results reported in ChEMBL document CHEMBL3120078, “Benzofuran derivatives as a novel class of inhibitors of mTOR signaling” (Eur J Med Chem, 2014).
Active and inactive are the calls of the source. The rule behind the calls is not given here.

Assays:
[1] = system: SQ20B; experiment: Cytotoxicity against human SQ20B cells after 72 hrs by MTT assay; format: functional, cell-based
Summary of the method: (§1)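 Cells grown in RPMI with 10% FCS, 2 mM glutamine and antibiotics at 37 °C, 5% CO2, seeded at 2 × 10³ cells/well. Treated 72 h, then MTT 0.4 mg/ml for 4 h at 37 °C. Formazan dissolved in DMSO, absorbance read at 560 nm. Untreated wells and cell-free wells as controls. IC50 taken from dose–response curves.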

[2] = system: CAKI-1; experiment: Cytotoxicity against human Caki1 cells after 72 hrs by MTT assay; format: functional, cell-based; settings: CAKI-1, 72 h
[3] = Cytotoxicity against human SKHEP1 cells after 72 hrs by MTT assay; format: functional, cell-based; settings: SK-HEP1, 72 h
[4] = Cytotoxicity against human ColoR cells after 72 hrs by MTT assay; format: functional, cell-based; summary of the method: as §1
[5] = system: OVCAR-3; experiment: Cytotoxicity against human OVCAR3 cells after 72 hrs by MTT assay; format: functional, cell-based; settings: OVCAR-3, 72 h
[6] = system: HCT-116; experiment: Cytotoxicity against human HCT116 cells after 72 hrs by MTT assay; format: functional, cell-based; settings: HCT-116, 72 h; summary of the method: as §1
[7] = system: HT-29; experiment: Cytotoxicity against human HT-29 cells after 72 hrs by MTT assay; format: functional, cell-based; settings: HT-29, 72 h; summary of the method: as §1
[8] = system: DU-145; experiment: Cytotoxicity against human DU145 cells after 72 hrs by MTT assay; format: functional, cell-based; settings: DU-145, 72 h
[9] = system: HOP-62; experiment: Cytotoxicity against human HOP62 cells after 72 hrs by MTT assay; format: functional, cell-based; settings: HOP-62, 72 h; summary of the method: as §1
[10] = system: COLO 205; experiment: Cytotoxicity against human COLO205 cells after 72 hrs by MTT assay; format: functional, cell-based; settings: COLO 205, 72 h; summary of the method: as §1
[11] = biological target: T1, mTORC1 (Homo sapiens) (UniProt P42345+Q8N122+Q9BVC4); experiment: Inhibition of mTORC1 in human SQ20B cells assessed as inhibition of S6 ribosomal protein phosphorylation after 10 to 12 hrs by pull down assay; format: cell-based
[12] = biological target: Rapamycin-insensitive companion of mTOR (Homo sapiens) (UniProt Q6R327); experiment: Binding affinity to rictor in human SQ20B cells after 10 to 12 hrs by pull down assay; format: cell-based
[13] = biological target: T2, RAC-alpha serine/threonine-protein kinase (Homo sapiens, UniProt P31749); experiment: Binding affinity to Akt in human SQ20B cells after 10 to 12 hrs by pull down assay; format: cell-based
[14] = biological target: T3, 3-phosphoinositide-dependent protein kinase 1 (Homo sapiens) (UniProt O15530); experiment: Binding affinity to PDK1 in human SQ20B cells after 10 to 12 hrs by pull down assay; format: cell-based
T3 sequence (whole entry): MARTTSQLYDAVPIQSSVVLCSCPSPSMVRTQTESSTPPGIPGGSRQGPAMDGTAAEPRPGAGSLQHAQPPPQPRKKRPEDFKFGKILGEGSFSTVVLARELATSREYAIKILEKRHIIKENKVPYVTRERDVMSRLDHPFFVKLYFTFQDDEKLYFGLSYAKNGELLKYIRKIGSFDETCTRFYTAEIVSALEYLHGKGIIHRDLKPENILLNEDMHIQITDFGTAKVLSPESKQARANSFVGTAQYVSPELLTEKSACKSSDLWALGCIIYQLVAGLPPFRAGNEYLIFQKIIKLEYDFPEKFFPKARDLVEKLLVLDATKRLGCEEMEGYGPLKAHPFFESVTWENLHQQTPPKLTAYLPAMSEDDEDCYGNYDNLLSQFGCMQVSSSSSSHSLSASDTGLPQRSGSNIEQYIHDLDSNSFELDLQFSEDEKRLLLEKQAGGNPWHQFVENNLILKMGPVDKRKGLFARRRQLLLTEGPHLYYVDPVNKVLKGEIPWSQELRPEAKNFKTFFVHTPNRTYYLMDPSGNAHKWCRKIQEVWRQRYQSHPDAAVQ

[15] = biological target: T1, mTORC1 (Homo sapiens); experiment: Inhibition of mTORC1 in human SQ20B cells assessed as AKT phosphorylation after 10 to 12 hrs by pull down assay; format: cell-based
[16] = biological target: Regulatory-associated protein of mTOR (Homo sapiens) (UniProt Q8N122); experiment: Binding affinity to raptor in human SQ20B cells after 10 to 12 hrs by pull down assay; format: cell-based
[17] = system: SQ20B; experiment: Binding affinity to PI3K in human SQ20B cells after 10 to 12 hrs by pull down assay; format: cell-based
[18] = biological target: Serine/threonine-protein kinase mTOR (Homo sapiens) (UniProt P42345); experiment: Binding affinity to mTOR in human SQ20B cells after 10 to 12 hrs by pull down assay; format: cell-based
[19] = biological target: T2, RAC-alpha serine/threonine-protein kinase; experiment: Inhibition of Akt/mTOR in human 786-O cells assessed as inhibition of nuclear export of transcription factor FOXO1a; format: cell-based
[20] = system: HOP-92; experiment: Cytotoxicity against human HOP92 cells after 72 hrs by MTT assay; format: functional, cell-based; settings: HOP-92, 72 h
[21] = Cytotoxicity against human 786-O cells; format: functional, cell-based; settings: 786-0
[22] = system: HCC 2998; experiment: Cytotoxicity against human HCC2998 cells after 72 hrs by MTT assay; format: functional, cell-based; settings: HCC 2998, 72 h

T1 sequence (Q8N122 whole entry, looked up, other chains not shown): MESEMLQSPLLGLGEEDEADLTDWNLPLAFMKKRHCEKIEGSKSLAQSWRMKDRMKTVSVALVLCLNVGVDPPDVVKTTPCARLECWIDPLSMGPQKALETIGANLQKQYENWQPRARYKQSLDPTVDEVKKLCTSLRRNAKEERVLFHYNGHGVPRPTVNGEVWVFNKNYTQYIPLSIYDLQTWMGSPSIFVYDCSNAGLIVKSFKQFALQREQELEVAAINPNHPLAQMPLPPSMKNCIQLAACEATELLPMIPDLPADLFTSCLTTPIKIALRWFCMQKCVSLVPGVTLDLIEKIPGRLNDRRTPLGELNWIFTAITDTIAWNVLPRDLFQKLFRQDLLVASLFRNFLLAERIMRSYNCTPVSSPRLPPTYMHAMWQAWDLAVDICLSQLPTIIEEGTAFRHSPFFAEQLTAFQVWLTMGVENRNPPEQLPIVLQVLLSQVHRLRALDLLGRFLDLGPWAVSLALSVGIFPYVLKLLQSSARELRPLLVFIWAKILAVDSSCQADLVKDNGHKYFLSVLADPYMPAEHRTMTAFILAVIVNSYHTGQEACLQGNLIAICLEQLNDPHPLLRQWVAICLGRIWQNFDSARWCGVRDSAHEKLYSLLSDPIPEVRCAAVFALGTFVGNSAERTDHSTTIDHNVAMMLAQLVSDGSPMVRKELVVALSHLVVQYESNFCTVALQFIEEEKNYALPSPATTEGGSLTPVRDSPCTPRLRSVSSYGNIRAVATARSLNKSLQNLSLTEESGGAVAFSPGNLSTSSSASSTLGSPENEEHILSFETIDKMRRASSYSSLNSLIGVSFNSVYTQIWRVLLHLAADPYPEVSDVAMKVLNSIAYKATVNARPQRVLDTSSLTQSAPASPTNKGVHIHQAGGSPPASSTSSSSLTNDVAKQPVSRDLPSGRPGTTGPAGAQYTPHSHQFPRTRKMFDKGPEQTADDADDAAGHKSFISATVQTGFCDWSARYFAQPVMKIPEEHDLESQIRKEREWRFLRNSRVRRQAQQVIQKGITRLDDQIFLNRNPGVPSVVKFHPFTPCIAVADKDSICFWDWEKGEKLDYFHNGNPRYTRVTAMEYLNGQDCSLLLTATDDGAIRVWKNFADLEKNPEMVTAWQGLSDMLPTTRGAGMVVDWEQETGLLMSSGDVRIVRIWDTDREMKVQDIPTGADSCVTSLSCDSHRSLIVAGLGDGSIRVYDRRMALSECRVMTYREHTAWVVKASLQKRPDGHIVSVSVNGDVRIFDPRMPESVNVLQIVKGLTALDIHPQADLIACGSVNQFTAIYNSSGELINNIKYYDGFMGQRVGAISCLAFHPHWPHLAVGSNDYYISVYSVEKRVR
T1 sequence (Q9BVC4 whole entry, looked up, other chains not shown): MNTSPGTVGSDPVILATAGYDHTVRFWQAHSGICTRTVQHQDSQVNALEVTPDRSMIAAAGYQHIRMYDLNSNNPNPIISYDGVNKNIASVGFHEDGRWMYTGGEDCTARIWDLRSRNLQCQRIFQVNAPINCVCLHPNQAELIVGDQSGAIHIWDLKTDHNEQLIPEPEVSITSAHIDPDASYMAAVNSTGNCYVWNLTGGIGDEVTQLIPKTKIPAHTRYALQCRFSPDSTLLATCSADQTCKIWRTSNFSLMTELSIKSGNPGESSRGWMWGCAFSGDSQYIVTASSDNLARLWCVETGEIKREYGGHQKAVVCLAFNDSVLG
T2 sequence (P31749 whole entry): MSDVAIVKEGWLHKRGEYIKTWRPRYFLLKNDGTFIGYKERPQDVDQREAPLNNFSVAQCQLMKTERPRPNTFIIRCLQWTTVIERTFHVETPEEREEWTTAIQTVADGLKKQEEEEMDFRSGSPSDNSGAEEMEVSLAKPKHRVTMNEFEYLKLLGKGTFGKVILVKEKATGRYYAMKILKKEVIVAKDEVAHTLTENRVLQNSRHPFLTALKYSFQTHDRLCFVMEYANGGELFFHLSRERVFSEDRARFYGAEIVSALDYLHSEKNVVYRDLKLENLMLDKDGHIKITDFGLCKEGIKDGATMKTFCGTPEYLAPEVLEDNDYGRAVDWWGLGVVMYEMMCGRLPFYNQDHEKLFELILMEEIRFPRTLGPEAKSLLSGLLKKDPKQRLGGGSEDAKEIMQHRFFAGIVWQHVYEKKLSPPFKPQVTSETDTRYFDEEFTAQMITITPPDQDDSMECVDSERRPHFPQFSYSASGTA
Sequence of Regulatory-associated protein of mTOR (Homo sapiens) (Q8N122 whole entry): as the sequence (Q8N122 whole entry, looked up, other chains not shown) above
Sequence of Rapamycin-insensitive companion of mTOR (Homo sapiens) (Q6R327 whole entry): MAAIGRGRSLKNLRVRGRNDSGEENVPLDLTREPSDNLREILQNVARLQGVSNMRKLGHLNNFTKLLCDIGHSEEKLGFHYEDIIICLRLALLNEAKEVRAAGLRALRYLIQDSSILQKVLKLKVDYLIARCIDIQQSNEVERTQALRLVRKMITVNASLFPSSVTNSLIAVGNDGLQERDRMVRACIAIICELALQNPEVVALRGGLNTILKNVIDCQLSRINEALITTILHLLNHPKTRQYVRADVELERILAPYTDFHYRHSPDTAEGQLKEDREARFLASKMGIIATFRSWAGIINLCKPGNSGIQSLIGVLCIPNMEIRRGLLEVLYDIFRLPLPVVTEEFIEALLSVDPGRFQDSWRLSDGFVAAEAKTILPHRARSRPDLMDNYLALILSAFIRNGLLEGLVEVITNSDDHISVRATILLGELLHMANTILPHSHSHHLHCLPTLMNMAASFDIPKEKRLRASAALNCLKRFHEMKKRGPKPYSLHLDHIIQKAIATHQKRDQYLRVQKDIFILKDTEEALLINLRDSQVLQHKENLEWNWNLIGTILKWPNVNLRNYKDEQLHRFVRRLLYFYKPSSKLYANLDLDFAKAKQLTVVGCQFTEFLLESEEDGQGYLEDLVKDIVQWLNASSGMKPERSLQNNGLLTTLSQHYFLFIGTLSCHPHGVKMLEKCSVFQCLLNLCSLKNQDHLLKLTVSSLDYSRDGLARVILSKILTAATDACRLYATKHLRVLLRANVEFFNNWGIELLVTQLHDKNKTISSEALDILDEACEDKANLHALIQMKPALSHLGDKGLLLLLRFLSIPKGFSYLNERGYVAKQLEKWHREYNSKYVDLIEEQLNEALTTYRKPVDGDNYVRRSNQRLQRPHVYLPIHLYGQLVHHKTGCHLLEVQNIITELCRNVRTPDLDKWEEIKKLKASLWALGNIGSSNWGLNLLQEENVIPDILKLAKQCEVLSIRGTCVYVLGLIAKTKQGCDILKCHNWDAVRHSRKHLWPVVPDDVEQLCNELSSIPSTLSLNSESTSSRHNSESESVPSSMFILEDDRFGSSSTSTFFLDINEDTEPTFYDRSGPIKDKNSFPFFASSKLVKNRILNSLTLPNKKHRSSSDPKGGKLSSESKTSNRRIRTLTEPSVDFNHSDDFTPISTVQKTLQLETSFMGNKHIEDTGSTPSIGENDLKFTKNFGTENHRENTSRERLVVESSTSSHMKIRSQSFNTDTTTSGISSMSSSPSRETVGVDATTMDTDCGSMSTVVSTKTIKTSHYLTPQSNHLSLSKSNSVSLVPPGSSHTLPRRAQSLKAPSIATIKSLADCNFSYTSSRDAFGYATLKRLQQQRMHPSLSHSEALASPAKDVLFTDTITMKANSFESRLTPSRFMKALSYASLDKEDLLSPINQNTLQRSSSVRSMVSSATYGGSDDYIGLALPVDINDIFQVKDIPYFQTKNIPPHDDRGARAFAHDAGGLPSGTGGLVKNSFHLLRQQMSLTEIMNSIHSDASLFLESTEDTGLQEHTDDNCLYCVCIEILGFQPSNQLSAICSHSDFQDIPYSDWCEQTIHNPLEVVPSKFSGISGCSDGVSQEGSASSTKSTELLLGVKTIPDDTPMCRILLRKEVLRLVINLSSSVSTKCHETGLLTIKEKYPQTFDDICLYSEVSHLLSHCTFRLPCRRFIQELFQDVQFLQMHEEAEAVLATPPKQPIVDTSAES

With `Oc1ccc2oc(-c3ccccc3)cc2c1CN1CCC(N2CCCCC2)CC1` the IC50 [1] was 2.8 µM, the IC50 [2] was 26 µM and the IC50 [3] was 42 µM. The IC50 [4] was 18 µM, the IC50 [5] was 22 µM and the IC50 [6] was 57 µM. For the same molecule, the IC50 [7] was 45 µM, the IC50 [8] was 13 µM and the IC50 [9] was 54 µM. For the same molecule, the IC50 [10] was 6.3 µM.
For `CN1CCN(Cc2c(O)ccc3oc(Cc4ccccc4)cc23)CC1`, the IC50 [1] was 18 µM.
`Oc1ccc2oc(Cc3ccccc3)cc2c1CN1CCOCC1` showed an IC50 [1] of 6.5 µM.
In the case of `CN(Cc1c(O)ccc2oc(Cc3ccccc3)cc12)C1CCCCC1`, the IC50 [1] is reported as 12 µM.
With `CCN(CC)Cc1c(O)ccc2oc(Cc3ccccc3)cc12` the IC50 [1] was 12 µM.
`CON(C)Cc1c(O)ccc2oc(Cc3ccccc3)cc12` showed an IC50 [1] of 40 µM.
For `Oc1ccc2oc(Cc3ccccc3)cc2c1CN1CCC(N2CCCC2)CC1`, the IC50 [1] was 3 µM and the inhibition [11] was “Dose-dependent effect”.
Molecule `Oc1ccc2oc(Cc3ccccc3)cc2c1CN1CCN(Cc2ccccc2)CC1` has an IC50 [1] of 36 µM.
`OCCOCCN1CCN(Cc2c(O)ccc3oc(Cc4ccccc4)cc23)CC1` showed an IC50 [1] of 21 µM.
For `Oc1ccc2oc(Cc3ccccc3)cc2c1CN1CCCC(O)C1` (stereo not given), the IC50 [1] was 11 µM.
`CN(CCO)Cc1c(O)ccc2oc(Cc3ccccc3)cc12` gave an IC50 [1] of 30 µM.
In the case of `O=C(c1ccccc1)c1cc2c(CN3CCC(N4CCCCC4)CC3)c(O)ccc2o1`, the IC50 [1] is reported as 17 µM.
Work on `Oc1ccc2oc(C(O)c3ccccc3)cc2c1CN1CCC(N2CCCCC2)CC1` (stereo not given) yielded an IC50 [1] of 13 µM.
`OCCN(Cc1c(O)ccc2oc(Cc3ccccc3)cc12)C1CCCCC1` showed an IC50 [1] of 27 µM.
In the case of `O=CN1CCN(Cc2c(O)ccc3oc(Cc4ccccc4)cc23)CC1`, the IC50 [1] is reported as 49 µM.
For `O=C(CCC(=O)ON1C(=O)CCC1=O)NCCNC(=O)COC(=O)NCCOCCOCCOCCOCCOCCOCCNC(=O)C1CCN(C2CCN(Cc3c(O)ccc4oc(-c5ccccc5)cc34)CC2)CC1`, the Activity [12] was “inactive”, the Activity [13] was “inactive” and the inhibition [11] was “Dose-dependent effect”. The Activity [14] was “inactive”, the inhibition [15] was “Active” and the Activity [16] was “inactive”. The Activity [17] was “inactive” and the Activity [18] was “Active”.
`O=C(NCCOCCO)C1CCN(C2CCN(Cc3c(O)ccc4oc(Cc5ccccc5)cc34)CC2)CC1` gave an IC50 [1] of 14 µM.
`CN(C)Cc1c(O)ccc2oc(Cc3ccccc3)cc12` showed an IC50 [1] of 33 µM, an IC50 [19] of 20 µM and an IC50 [20] of 40 µM. For the same molecule, the IC50 [21] was 10 µM and the IC50 [22] was 40 µM.
With `Oc1ccc2oc(Cc3ccccc3)cc2c1CN1CCC(N2CCCCC2)CC1` the IC50 [1] was 3 µM, the IC50 [2] was 6.9 µM and the IC50 [3] was 11 µM. For the same molecule, the IC50 [4] was 3.7 µM, the IC50 [5] was 19 µM and the IC50 [6] was 12 µM. It also gave an IC50 [7] of 5.1 µM, an IC50 [8] of 20 µM and an IC50 [9] of 11 µM. It also gave an IC50 [10] of 3.1 µM.
For `NC(=O)C1CCN(Cc2c(O)ccc3oc(Cc4ccccc4)cc23)CC1`, the IC50 [1] was 85 µM.
Molecule `Oc1ccc2oc(Cc3ccccc3)cc2c1CN1CCC(O)CC1` has an IC50 [1] of 13 µM.
Work on `CN(Cc1ccccc1)Cc1c(O)ccc2oc(Cc3ccccc3)cc12` yielded an IC50 [1] of 12 µM.
`OCCN(CCO)Cc1c(O)ccc2oc(Cc3ccccc3)cc12` gave an IC50 [1] greater than 200 µM.
Work on `Oc1ccc2oc(Cc3ccccc3)cc2c1CN1CCc2ccccc2C1` yielded an IC50 [1] of 16 µM.
`Oc1ccc2oc(Cc3ccccc3)cc2c1CN1CCC(c2ccccc2)CC1` showed an IC50 [1] greater than 200 µM.
With `COc1cccc2cc(-c3nc([C@H]4CC[C@H](C(=O)O)CC4)n4ncnc(N)c34)[nH]c12` [OSI-027] the IC50 [1] was 1.3 µM, the IC50 [2] was 1.9 µM and the IC50 [3] was 3.2 µM. For the same molecule, the IC50 [4] was 5.8 µM, the IC50 [5] was 8.1 µM and the IC50 [6] was 5.6 µM. For the same molecule, the IC50 [7] was 55 µM, the IC50 [8] was 4.1 µM and the IC50 [9] was 41 µM. The IC50 [10] was 5.8 µM.
For `CO[C@H]1C[C@@H]2CC[C@@H](C)[C@@](O)(O2)C(=O)C(=O)N2CCCC[C@H]2C(=O)O[C@H]([C@H](C)C[C@@H]2CC[C@@H](OCCO)[C@H](OC)C2)CC(=O)[C@H](C)/C=C(\C)[C@@H](O)[C@@H](OC)C(=O)[C@H](C)C[C@H](C)/C=C/C=C/C=C/1C` [EVEROLIMUS], the IC50 [1] was 5.5 µM, the IC50 [2] was 14 µM and the IC50 [3] was 12 µM. It also gave an IC50 [4] of 8.7 µM, an IC50 [5] of 16 µM and an IC50 [6] of 12 µM. The IC50 [7] was 15 µM, the IC50 [8] was 8 µM and the IC50 [9] was 19 µM. It also gave an IC50 [10] of 20 µM.
